Here are results for 3 molecules from ChEMBL document CHEMBL5653631, “A Potent and Selective ULK1 Inhibitor Suppresses Autophagy and Sensitizes Cancer Cells to Nutrient Stress” (iScience, 2018).

By inhibition is commonly meant the change of the read-out against control, counted positive when it falls.

Test [1] concerns the target Cyclin-dependent kinase-like 1 (Homo sapiens) (UniProt Q00532). Put plainly: Inhibition of human recombinant CDKL1 at 15 nM in presence of ATP by radiometric assay relative to control.
Test [2] deals with Vascular endothelial growth factor receptor 3 (Homo sapiens) (UniProt P35916). Put plainly: Inhibition of human recombinant FLT4 at 15 nM in presence of ATP by radiometric assay relative to control.
Chain of Vascular endothelial growth factor receptor 3 (Homo sapiens) (P35916 whole entry): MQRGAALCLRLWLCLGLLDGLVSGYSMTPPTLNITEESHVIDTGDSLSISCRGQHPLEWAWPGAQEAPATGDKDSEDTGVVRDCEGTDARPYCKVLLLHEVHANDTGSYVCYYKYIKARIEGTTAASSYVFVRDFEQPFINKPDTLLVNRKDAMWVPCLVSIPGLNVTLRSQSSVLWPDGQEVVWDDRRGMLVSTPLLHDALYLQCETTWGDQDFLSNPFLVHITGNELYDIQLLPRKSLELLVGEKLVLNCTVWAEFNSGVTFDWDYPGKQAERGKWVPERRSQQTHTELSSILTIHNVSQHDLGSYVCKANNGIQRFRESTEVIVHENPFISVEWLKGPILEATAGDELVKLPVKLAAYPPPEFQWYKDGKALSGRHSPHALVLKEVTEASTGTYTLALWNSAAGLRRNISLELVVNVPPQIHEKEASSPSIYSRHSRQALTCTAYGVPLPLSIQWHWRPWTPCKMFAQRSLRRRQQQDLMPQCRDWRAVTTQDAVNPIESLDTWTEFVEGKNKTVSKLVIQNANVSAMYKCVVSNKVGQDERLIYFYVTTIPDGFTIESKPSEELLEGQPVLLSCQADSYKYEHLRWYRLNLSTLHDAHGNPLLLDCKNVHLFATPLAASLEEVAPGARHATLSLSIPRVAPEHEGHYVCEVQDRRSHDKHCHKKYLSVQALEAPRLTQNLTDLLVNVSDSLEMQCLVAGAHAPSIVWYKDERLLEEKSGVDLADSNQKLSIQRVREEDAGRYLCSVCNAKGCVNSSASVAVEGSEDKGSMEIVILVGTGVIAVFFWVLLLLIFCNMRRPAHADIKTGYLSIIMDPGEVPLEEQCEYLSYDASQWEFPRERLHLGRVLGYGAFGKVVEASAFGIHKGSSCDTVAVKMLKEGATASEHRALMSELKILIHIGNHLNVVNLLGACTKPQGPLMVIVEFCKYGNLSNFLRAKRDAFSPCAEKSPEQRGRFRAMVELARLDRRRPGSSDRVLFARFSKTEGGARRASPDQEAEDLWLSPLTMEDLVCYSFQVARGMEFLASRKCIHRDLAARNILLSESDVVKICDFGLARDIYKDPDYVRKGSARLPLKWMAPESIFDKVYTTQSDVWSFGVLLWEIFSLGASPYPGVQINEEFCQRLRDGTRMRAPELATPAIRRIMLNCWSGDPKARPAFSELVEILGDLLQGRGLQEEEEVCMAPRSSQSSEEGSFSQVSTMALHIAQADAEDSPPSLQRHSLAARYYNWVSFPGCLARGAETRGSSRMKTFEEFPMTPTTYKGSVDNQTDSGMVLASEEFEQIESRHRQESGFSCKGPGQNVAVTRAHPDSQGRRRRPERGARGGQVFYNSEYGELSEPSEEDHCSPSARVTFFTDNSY
In test [3] the target is Tyrosine-protein kinase FRK (Homo sapiens) (UniProt P42685). Put plainly: Inhibition of human recombinant FRK at 15 nM in presence of ATP by radiometric assay relative to control.
Test [4] addresses Tyrosine-protein kinase Fyn (Homo sapiens) (UniProt P06241). Put plainly: Inhibition of human recombinant FYN at 15 nM related to control ULK1.
The target of test [5] is T1, Mitogen-activated protein kinase kinase kinase 3 (Homo sapiens) (UniProt Q99759).
T1 sequence (whole entry): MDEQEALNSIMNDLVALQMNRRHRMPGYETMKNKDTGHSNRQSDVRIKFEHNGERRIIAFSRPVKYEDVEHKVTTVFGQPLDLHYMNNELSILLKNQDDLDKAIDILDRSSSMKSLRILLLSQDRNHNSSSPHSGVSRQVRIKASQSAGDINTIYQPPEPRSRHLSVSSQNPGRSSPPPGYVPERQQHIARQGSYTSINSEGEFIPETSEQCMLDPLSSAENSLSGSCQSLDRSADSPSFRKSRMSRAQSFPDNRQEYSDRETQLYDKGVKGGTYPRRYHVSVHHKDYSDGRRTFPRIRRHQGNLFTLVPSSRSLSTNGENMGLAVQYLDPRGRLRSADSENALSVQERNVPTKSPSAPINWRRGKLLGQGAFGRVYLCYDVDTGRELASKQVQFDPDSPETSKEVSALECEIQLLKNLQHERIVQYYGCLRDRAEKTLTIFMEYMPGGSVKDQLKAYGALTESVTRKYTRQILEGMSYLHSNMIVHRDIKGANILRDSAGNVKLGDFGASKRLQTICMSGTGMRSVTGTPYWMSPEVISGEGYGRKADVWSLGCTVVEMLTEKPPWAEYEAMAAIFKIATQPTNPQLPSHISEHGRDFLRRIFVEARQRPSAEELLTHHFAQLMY
Put plainly: Inhibition of human recombinant MAP3K3 at 15 nM related to control ULK1.

Test [6] deals with T2, Serine/threonine-protein kinase BRSK2 (Homo sapiens) (UniProt Q8IWQ3).
T2 sequence (whole entry): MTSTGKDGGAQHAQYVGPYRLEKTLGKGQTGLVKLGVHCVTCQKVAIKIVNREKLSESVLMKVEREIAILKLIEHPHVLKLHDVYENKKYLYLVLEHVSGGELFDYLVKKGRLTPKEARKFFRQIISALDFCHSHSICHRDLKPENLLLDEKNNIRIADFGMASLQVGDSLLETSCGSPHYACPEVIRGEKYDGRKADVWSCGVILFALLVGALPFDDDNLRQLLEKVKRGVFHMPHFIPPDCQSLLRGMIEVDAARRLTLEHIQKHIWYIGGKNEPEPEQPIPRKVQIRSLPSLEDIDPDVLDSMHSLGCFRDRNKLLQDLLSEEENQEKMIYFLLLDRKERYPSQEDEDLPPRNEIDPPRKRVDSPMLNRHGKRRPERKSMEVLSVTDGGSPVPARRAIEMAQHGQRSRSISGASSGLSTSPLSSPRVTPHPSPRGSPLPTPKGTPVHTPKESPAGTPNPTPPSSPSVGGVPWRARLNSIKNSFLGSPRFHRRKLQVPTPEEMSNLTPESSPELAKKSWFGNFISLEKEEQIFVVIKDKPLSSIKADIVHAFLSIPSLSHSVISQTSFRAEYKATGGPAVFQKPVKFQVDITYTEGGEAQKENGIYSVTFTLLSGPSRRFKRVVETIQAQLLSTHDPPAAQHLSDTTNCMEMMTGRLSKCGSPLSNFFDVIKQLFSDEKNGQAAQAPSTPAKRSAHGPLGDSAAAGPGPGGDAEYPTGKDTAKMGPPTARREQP
Kind of test: Inhibition of human recombinant BRSK2 at 40 nM in presence of ATP by radiometric assay relative to control. A digest of the protocol:
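Recombinant human kinase panel (327 kinases) run as radiometric activity assays, each kinase in duplicate at one compound concentration. Activity remaining expressed relative to vehicle control; percent inhibition taken as 100% minus % activity remaining.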

Test [7] deals with Dual specificity tyrosine-phosphorylation-regulated kinase 1B (Homo sapiens) (UniProt Q9Y463). Put plainly: Inhibition of human recombinant DYRK1B at 40 nM related to control ULK1.
Chain of Dual specificity tyrosine-phosphorylation-regulated kinase 1B (Homo sapiens) (Q9Y463 whole entry, looked up): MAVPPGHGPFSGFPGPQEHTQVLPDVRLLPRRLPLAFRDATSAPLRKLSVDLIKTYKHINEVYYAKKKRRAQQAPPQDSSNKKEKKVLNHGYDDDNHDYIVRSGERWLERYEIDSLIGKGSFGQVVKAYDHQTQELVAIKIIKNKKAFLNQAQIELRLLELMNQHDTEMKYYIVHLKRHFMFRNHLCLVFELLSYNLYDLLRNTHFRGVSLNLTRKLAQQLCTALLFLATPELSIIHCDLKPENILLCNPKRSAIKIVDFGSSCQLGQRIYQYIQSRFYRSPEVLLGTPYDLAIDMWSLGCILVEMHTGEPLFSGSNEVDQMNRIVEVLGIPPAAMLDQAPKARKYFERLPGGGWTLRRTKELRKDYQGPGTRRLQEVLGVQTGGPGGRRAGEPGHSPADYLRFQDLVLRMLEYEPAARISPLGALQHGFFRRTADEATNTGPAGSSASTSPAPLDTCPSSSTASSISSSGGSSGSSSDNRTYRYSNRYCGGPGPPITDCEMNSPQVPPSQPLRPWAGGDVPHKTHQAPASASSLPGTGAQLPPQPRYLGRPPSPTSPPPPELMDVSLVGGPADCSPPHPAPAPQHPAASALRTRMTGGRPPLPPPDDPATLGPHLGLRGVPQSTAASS
The target in test [8] is 5'-AMP-activated protein kinase catalytic subunit alpha-2 (Homo sapiens) (UniProt P54646). Kind of test: Inhibition of human recombinant AMPKa2 at 500 nM in presence of ATP by radiometric assay relative to control. A digest of the protocol: (§1)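 Panel of 327 recombinant human kinases, each assayed in vitro by radiometric activity assay in duplicate at a single inhibitor concentration per compound, chosen with reference to its ULK1 inhibition. Activity remaining was expressed as percent of vehicle control, and percent inhibition was calculated as 100 minus percent activity remaining.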
Chain of 5'-AMP-activated protein kinase catalytic subunit alpha-2 (Homo sapiens) (P54646 whole entry, looked up): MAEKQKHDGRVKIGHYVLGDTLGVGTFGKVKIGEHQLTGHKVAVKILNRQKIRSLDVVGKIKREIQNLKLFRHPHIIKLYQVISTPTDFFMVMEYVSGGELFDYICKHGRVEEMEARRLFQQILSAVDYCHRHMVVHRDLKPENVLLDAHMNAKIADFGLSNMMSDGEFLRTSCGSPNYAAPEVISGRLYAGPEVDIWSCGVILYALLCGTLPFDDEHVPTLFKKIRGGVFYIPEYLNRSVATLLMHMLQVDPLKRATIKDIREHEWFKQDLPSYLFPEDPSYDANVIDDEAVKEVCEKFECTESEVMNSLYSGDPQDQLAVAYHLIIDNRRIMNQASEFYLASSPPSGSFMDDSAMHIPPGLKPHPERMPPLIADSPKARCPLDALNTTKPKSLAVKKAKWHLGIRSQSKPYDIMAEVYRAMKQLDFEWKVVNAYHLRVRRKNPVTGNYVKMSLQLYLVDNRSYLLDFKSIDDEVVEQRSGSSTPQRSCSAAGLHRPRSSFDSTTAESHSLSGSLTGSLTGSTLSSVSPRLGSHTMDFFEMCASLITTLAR

Test [9] concerns the target Transient receptor potential cation channel subfamily M member 7 (Homo sapiens) (UniProt Q96QT4). Put plainly: Inhibition of human recombinant ChaK1 at 500 nM in presence of ATP by radiometric assay relative to control.
In test [10] the target is T3, Serine/threonine-protein kinase A-Raf (Homo sapiens) (UniProt P10398).
T3 sequence (whole entry): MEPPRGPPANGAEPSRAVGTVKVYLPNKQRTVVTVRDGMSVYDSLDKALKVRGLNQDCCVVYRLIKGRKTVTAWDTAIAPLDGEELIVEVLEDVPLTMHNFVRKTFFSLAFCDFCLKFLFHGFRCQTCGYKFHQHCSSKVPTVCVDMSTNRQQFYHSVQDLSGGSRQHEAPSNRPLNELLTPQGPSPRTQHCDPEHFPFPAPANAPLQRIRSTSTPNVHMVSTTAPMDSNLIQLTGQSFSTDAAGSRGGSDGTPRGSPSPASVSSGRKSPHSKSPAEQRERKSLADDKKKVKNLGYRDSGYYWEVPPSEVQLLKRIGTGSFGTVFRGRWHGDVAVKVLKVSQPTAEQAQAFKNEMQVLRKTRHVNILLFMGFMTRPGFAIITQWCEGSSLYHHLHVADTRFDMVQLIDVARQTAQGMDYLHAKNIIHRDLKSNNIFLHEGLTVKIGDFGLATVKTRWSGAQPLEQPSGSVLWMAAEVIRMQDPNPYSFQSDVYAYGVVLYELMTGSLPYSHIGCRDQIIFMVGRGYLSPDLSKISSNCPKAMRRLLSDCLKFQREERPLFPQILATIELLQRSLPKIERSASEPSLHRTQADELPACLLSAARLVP
Kind of test: Inhibition of human recombinant ARAF at 500 nM related to control ULK1. In outline:
as §1

Test [11] deals with Mitogen-activated protein kinase 1 (Homo sapiens) (UniProt P28482). Put plainly: Inhibition of human recombinant Erk2 at 500 nM related to control ULK1.
Chain of Mitogen-activated protein kinase 1 (Homo sapiens) (P28482 whole entry): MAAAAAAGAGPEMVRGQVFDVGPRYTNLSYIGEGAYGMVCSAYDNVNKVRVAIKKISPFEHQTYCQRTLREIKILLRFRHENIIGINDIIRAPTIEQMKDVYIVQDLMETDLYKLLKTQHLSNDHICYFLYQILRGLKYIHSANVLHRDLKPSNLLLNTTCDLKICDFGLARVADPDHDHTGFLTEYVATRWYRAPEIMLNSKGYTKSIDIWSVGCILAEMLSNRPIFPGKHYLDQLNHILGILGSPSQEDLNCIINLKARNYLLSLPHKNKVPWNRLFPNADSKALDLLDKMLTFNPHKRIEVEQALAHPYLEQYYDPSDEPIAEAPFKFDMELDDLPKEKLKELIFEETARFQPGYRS
Test [12] addresses MAP/microtubule affinity-regulating kinase 3 (Homo sapiens) (UniProt P27448). Kind of test: Inhibition of human recombinant MARK3 at 500 nM related to control ULK1.

Molecules are shown by their SMILES.

Chain of Cyclin-dependent kinase-like 1 (Homo sapiens) (Q00532 whole entry): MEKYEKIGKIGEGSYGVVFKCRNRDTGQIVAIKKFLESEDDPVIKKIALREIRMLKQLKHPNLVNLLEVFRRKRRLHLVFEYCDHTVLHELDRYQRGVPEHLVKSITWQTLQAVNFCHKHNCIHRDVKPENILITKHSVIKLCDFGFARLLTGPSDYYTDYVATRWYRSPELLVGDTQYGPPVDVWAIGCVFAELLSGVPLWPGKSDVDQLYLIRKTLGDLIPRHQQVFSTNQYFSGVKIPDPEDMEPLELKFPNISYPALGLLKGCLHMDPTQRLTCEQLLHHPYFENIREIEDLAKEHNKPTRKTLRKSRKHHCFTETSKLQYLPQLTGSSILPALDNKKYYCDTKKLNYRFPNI
Chain of Tyrosine-protein kinase Fyn (Homo sapiens) (P06241 2-537 limits assumed): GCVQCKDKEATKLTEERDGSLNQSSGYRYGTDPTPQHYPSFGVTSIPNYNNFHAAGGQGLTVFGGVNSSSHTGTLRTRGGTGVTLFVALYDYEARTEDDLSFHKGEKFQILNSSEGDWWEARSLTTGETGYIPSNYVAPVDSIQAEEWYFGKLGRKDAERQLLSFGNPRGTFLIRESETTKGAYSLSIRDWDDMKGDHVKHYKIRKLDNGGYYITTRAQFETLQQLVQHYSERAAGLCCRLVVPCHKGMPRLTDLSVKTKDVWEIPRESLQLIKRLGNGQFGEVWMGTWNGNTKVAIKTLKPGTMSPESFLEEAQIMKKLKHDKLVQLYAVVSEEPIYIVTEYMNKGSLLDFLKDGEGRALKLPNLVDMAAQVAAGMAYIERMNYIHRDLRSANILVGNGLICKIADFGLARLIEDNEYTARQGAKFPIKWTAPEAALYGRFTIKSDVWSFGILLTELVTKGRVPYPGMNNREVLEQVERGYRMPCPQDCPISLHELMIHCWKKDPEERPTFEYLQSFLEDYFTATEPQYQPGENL
Chain of MAP/microtubule affinity-regulating kinase 3 (Homo sapiens) (P27448 whole entry, looked up): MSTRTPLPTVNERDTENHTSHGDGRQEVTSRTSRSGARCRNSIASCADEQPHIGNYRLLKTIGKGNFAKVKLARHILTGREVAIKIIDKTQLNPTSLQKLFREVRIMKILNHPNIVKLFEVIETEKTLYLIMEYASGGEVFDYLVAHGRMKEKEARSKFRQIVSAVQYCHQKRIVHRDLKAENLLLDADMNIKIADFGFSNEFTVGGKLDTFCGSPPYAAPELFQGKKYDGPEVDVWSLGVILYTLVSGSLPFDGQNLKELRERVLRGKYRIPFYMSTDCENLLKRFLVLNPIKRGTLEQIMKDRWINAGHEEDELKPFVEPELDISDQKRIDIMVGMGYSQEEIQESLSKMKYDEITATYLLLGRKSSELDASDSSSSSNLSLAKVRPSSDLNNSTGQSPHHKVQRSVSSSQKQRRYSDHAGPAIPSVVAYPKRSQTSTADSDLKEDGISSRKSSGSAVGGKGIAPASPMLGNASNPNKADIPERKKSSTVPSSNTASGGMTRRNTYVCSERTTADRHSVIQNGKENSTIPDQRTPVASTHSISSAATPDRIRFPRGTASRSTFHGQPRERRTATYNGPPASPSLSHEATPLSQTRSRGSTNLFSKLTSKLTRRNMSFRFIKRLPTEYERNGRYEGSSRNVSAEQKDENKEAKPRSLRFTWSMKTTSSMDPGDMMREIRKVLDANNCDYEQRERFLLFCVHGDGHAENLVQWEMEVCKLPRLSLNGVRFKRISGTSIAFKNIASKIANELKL

On to `CC(C)[C@H](NC(=O)c1cc(-c2cnn3cc(-c4ccc(OCCN5CCCCC5)cc4)cnc23)cs1)C(F)(F)F`, for which the figures for the inhibition in test [1], in [2] and in test [3] were 24%, 35% and 13%, respectively. In addition, the fold change (FC) in test [4] worked out at 0.18; in [5], 0.03.
As for `O=C(N[C@@H](C1CC1)C(F)(F)F)c1cc(-c2cnn3cc(-c4ccc(F)cc4)cnc23)cs1`, in test [6], the inhibition was 0%. The fold change (FC) in test [7] turned out to be 0.42.
`CNC(=O)c1ccccc1Oc1nc(Nc2cc(OC)c(OC)c(OC)c2)ncc1Br`: the inhibition in test [8] turned out to be 57%; in test [9], 0%. For the same molecule, the fold change (FC) in test [10] was found to be 0; in [11] it was 0; in [12], 0.61.
